Compounds with a hit are over-represented: about 3.7% of the library has one in this group of screens.
FGF22 binding – binders of recombinant human FGF22 by thermal shift; SYPRO orange fluorescence; percent of sucrose octasulfate shift, DMSO zero; Q9HCT0; activity (Tm shift, normalised), % at 9.99 µM; 340,000 compounds, 1.5% hits;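 active = mean Tm shift, scaled 0 neutral to 100 positive control, at about 1.3% or above, every replicate too, limit read from the data; inconclusive = no clear call, values can overlap the other calls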
Target sequence (Q9HCT0 whole entry, looked up): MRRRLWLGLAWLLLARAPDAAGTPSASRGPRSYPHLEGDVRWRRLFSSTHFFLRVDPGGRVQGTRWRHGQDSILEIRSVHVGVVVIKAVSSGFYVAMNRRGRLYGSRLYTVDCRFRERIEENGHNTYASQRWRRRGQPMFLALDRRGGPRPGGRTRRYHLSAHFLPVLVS
E-sel inducer – induces E-selectin expression in human endothelial cells; P16581; HUVEC E-selectin immunofluorescence imaging; normalized: neutral wells 0, TNF-alpha wells 100; activation, % at 7.58 µM; 260,000 compounds, 0.37% hits; AID 686992;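 active = mean E-selectin-positive cell signal at least 10% of the positive control, reached in at least 60% of replicates, without over 20% cell loss; inconclusive = no rule given, readout overlaps actives, possibly toxicity-flagged; inactive = the rest, including those meeting only one limit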
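material = human umbilical vein endothelial cells (HUVEC), E-selectin induction | quantity = 3,000 cells/well | medium = EGM-2 growth medium on 0.1% gelatin-coated wells | technique = immunofluorescence imaging | read-out basis = % PE-positive cells | control set = TNF-alpha positive control, DMSO neutral control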
F508del corr – correctors of CFTR F508del function in bronchial epithelial cells. 350,000 compounds, 0.36% hits. AID 720511. activity (quench increase), % at 7.58 µM. CFBE cells, YFP halide quenching; stimulated with forskolin plus potentiator P3; % fluorescence drop versus neutral controls;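 active = mean added fluorescence quench of at least 8% versus neutral control, with both replicates also reaching 8%; inconclusive = only one of the mean or replicate conditions met; inactive = mean below 8% and not both replicates reaching 8%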;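 note: cells transiently co-express mutant CFTR-F508del with the halide-sensitive YFP; corrector assay measuring rescue of mutant channel to the surface after 24 h compound exposure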
DENV2 CPE – inhibitors of DENV2 cytopathic effect | 350,000 compounds, 1.7% hits | DENV2-infected cells, cytopathic effect rescue, plate reader | CPE inhibition, % at 9.99 µM; in the data active = CPE inhibition above about 20%, passing the limit was not always enough; inconclusive = no clear call, values can overlap the other calls; tested in BHK-21 cells
ERAP1 HTS inh – ERAP1 (human) enzyme inhibition; inhibition, % at 10.7 µM; 340,000 compounds, 0.15% hits; Q9NZ08; recombinant ERAP1, Leu-AMC fluorescence, 60 min;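 active = mean replicate inhibition of at least 30%, or all replicates individually reaching that 30% level; inactive = mean below 30% and not every replicate reaching it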
Hits are given with their value.

`O=C(Nc1cccc(F)c1)N1CC(=O)N2[C@H](CO)[C@H](c3ccc(-c4ccc(F)cc4)cc3)[C@H]2C1` gave E-sel inducer inactive, F508del corr inactive, DENV2 CPE inactive and ERAP1 HTS inh inactive.
For COCCCNc1ccn2nc(-c3ccc(Cl)cc3)cc2n1 the results were FGF22 binding inactive, E-sel inducer inactive, F508del corr inactive, DENV2 CPE 30 and ERAP1 HTS inh inactive.
`C[C@@H](O)C#Cc1cnc2c(c1)C(=O)N([C@@H](C)CO)C[C@H](C)[C@@H](CN(C)C(=O)c1ccncc1)O2` gave FGF22 binding inactive, E-sel inducer inactive, F508del corr inactive, DENV2 CPE inactive and ERAP1 HTS inh inactive.
`C[C@H](CO)N1C[C@H](C)[C@H](CN(C)C(=O)C2CCCCC2)Oc2ncc(C#Cc3ccccc3F)cc2C1=O` gave FGF22 binding inactive, E-sel inducer inactive, F508del corr inactive, DENV2 CPE inactive and ERAP1 HTS inh inactive.
`CC1(C(=O)NCc2ccccc2)CN(S(C)(=O)=O)CC(=O)N1CCc1ccccc1` (configuration not stated) gave FGF22 binding inactive, E-sel inducer inactive, F508del corr inactive, DENV2 CPE inactive and ERAP1 HTS inh inactive.
COc1ccc(-c2ccc(C3[C@@H]4CN(C(=O)Nc5ccccc5F)C[C@H]3N4)cc2)cc1 (some centres not stated) was read as E-sel inducer inactive, F508del corr inactive, DENV2 CPE inactive and ERAP1 HTS inh inactive.
Screening Cc1onc(-c2ccccc2Cl)c1C(=O)N1CCN(c2ccccc2)CC1 returned ERAP1 HTS inh inactive.
C[C@H]1CCCCO[C@H](CN(C)C(=O)c2ccncc2)[C@@H](C)CN([C@@H](C)CO)C(=O)c2cc(NS(=O)(=O)c3cn(C)cn3)ccc2O1 was read as FGF22 binding inactive, E-sel inducer inactive, F508del corr inactive, DENV2 CPE inactive and ERAP1 HTS inh inactive.
`OC[C@@H]1[C@H](c2ccc(/C=C/c3ccccc3)cc2)[C@H]2CN(Cc3cccnc3)CCCCN12` gave FGF22 binding inactive, E-sel inducer inactive, F508del corr inactive, DENV2 CPE inactive and ERAP1 HTS inh inactive.
`Cc1c(NC(=O)c2ccc(N(C)S(=O)(=O)c3ccccc3)cc2)c(=O)n(-c2ccccc2)n1C` gave FGF22 binding 43.4, E-sel inducer inactive, F508del corr inactive and ERAP1 HTS inh inactive.
For CCOC(=O)c1cnc2c(cnn2C)c1Cl the results were FGF22 binding 43, F508del corr inactive, DENV2 CPE inactive and ERAP1 HTS inh inactive.
Screening COc1cc2c(cc1OC)C[N+](C)(C)CC2 returned FGF22 binding inactive, F508del corr inactive, DENV2 CPE inactive and ERAP1 HTS inh 65.
Screening CCCNC(=O)N(C)C[C@H]1Oc2cc(C#C[C@H](C)O)ccc2S(=O)(=O)N([C@H](C)CO)C[C@H]1C returned FGF22 binding inactive, E-sel inducer inactive, F508del corr inactive and DENV2 CPE 42.
`O=C(CN(C(=O)c1csnn1)c1ccc2c(c1)OCCO2)NCc1ccc(F)cc1` gave FGF22 binding inactive, E-sel inducer 39.0, F508del corr inactive, DENV2 CPE inconclusive and ERAP1 HTS inh inactive.
For COc1ccccc1CNC(=O)C[C@@H]1C[C@H]2c3cc(NS(=O)(=O)c4ccc(F)cc4)ccc3O[C@H]2[C@@H](CO)O1 the results were FGF22 binding inactive, E-sel inducer inactive, F508del corr inactive, DENV2 CPE inactive and ERAP1 HTS inh inactive.
Cc1cc(C(=O)Nc2cccc3c2O[C@H](CN(C)Cc2ccc(C(=O)O)cc2)[C@H](C)CN([C@@H](C)CO)C3=O)n(C)n1 was read as FGF22 binding inactive, E-sel inducer inactive, F508del corr inactive, DENV2 CPE inactive and ERAP1 HTS inh inactive.
COc1ccc(C#Cc2cnc3c(c2)C(=O)N([C@@H](C)CO)C[C@H](C)[C@H](CN(C)C(C)=O)O3)cc1 was read as FGF22 binding inactive, E-sel inducer inactive, F508del corr inactive, DENV2 CPE 26 and ERAP1 HTS inh inactive.
`CCCNC(=O)N1C[C@H]2[C@@H](c3ccccc31)[C@@H](CO)N2C(=O)Nc1ccc(F)cc1` gave FGF22 binding inactive, E-sel inducer inactive, F508del corr inactive, DENV2 CPE inactive and ERAP1 HTS inh inactive.
Screening Cc1cc(C(=O)CN2C(=O)NC(C)(c3ccc(F)c(F)c3)C2=O)c(C)n1C1CC1 (configuration not stated) returned FGF22 binding inactive, E-sel inducer inactive, F508del corr inactive and ERAP1 HTS inh inactive.
Screening COc1ccc2ccccc2c1/C=N/NC(=O)c1ccccc1F returned FGF22 binding inactive, F508del corr inactive, DENV2 CPE 44.3 and ERAP1 HTS inh inactive.
CNC(=O)C[C@H]1CC[C@H]2[C@@H](COc3ccc(NC(=O)NC4CCCC4)cc3C(=O)N2C)O1 was read as FGF22 binding inactive, E-sel inducer inactive, F508del corr inactive, DENV2 CPE inactive and ERAP1 HTS inh inactive.
Screening O=C(CSc1nc2ccccc2c(=O)n1-c1ccc(F)cc1)Nc1ccc(N2CCOCC2)cc1 returned FGF22 binding inactive, E-sel inducer inactive, F508del corr inactive, DENV2 CPE inactive and ERAP1 HTS inh inactive.
For C[C@H](CO)N1C[C@H](C)[C@H](CN(C)C(=O)NC2CCCCC2)Oc2cc(C#Cc3cccc(F)c3)ccc2S1(=O)=O the results were FGF22 binding inactive, E-sel inducer inactive, F508del corr 8.4, DENV2 CPE inactive and ERAP1 HTS inh inactive.
For Cc1cc(=O)[nH]c2c3ccccc3nn12 the results were FGF22 binding 44, F508del corr inactive, DENV2 CPE inactive and ERAP1 HTS inh inactive.
`COCC(=O)N1CC2(CN(C(=O)NC(C)C)C2)c2c(n(C)c3cc(OC)ccc23)[C@@H]1CO` gave FGF22 binding inactive, E-sel inducer inactive, F508del corr inactive and DENV2 CPE 26.
`C/C=C/c1ccc([C@H]2[C@@H](CO)N(CCC)[C@@H]2CN(CC)C(=O)c2ccccn2)cc1` gave E-sel inducer inactive, F508del corr inactive, DENV2 CPE inactive and ERAP1 HTS inh inactive.
`CCC(=O)N(C)C[C@H]1Oc2cc(/C=C/c3ccccc3)ccc2S(=O)(=O)N([C@@H](C)CO)C[C@@H]1C` gave FGF22 binding inactive, E-sel inducer inactive, F508del corr inactive, DENV2 CPE inactive and ERAP1 HTS inh inactive.
For CC(C)(C)c1ccccc1NC(=O)CN1C(=O)NC2(CCCCCC2)C1=O the results were FGF22 binding inactive, E-sel inducer inactive, F508del corr 30.0, DENV2 CPE inactive and ERAP1 HTS inh inactive.
